HGIII-sPLA2 inh: human group III sPLA2 inhibitors, primary screen, biochemical, QFRET, BODIPY PC-A2 liposome substrate | inhibition, % at 12.2 µM | Group 3 secretory phospholipase A2 (Homo sapiens), Q9NZ20 | AID 743126, 2013 | QFRET BODIPY PC-A2 liposome hydrolysis, fluorescence | hit rate 0.56% among 370,000;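 active = inhibition above mean plus 3 SD of compounds lying within the high and low control bounds, cut at about 19% in these data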;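 note: 0% = median of test compound wells and 100% = no enzyme DMSO wells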
Exocytosis inh: LAMP-1 surface exposure blockers, TALL-104 cells – cell-based, flow cytometry, MLPCN library, primary screen. TALL-104 LAMP-1 surface exposure; cells stimulated with thapsigargin and PMA. inhibition, % at 10 µM. hit rate 0.66% among 360,000. AID 651702, 2012;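 active = inhibition above about 55%, limit read from the data; inconclusive = no clear call, values can overlap the other calls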
A1 inh: caspase 3/7 activation in MEF A1-2A-BIM cells, primary screen, A1 inhibitor project, cell-based, luminescence, HTS | Caspase-Glo 3/7 luminescence, 3 h; percent of clofoctol response, vehicle zero | AID 2462, 2010 | hit rate 0.066% among 330,000 | caspase activation, % (concentration not given with the values);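 active = over half of replicate activation scores above 10%, or exactly half above 10 with the replicate mean above 10; inconclusive = replicate mean below 10 yet half the replicates above 10; inactive = over half of replicates below 10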
NTR1 agonist: agonists of human NTR1, primary screen, imaging, U2OS cells, beta-arrestin-GFP, high content | NTR1-U2OS beta-arrestin-GFP spot imaging, agonist mode | activation, % at 20 µM | hit rate 0.17% among 330,000 | AID 493036, 2011;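 active = activation at or above 40% of the spot to cytoplasm intensity ratio, with at least 20 cells analyzed; inconclusive = wells under 20 cells, flagged as cytotoxic or low count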;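 note: 0% = DMSO without peptide and 100% = 100 nM NTR1 peptide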
MC4R barr agon: MC4R agonists recruiting beta-arrestin, primary screen, cell-based, luminescence, agonist arm of biased-ligand search; Melanocortin receptor 4 (Homo sapiens), P32245; U2OS MC4R beta-arrestin complementation; percent of melanotan II response, DMSO zero; activation, % at 8.9 µM; hit rate 0.98% among 360,000;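 active = activation above a per-plate cutoff, the mean activation of sample wells on that plate plus 3 SD, cut at about 8% in these data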
Target sequence (P32245 whole entry, looked up): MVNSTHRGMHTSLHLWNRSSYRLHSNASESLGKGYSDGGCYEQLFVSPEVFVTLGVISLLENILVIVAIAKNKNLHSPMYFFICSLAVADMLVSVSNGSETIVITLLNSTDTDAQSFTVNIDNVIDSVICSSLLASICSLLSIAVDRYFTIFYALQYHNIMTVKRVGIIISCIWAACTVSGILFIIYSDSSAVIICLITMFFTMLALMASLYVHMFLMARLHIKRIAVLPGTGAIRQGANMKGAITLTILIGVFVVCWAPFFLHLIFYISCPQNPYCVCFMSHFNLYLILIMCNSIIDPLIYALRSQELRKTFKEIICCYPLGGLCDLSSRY
MC4R antag cAMP: MC4R antagonists of cAMP signaling, primary screen, cell-based, TR-FRET, antagonist arm of biased-ligand search. hit rate 0.48% among 360,000. inhibition, % at 6.5 µM. MC4R-expressing cells, MTII-stimulated cAMP, LANCE TR-FRET. Melanocortin receptor 4 (Homo sapiens), P32245;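 active = inhibition above its plate's cutoff, the mean of tested wells on that plate plus 3 SD, cut at about 29% in these data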;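 note: 0% = Melanotan II alone and 100% = Melanotan II plus saturating MCL0020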
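Material: U2OS-MC4R stable cell line | Reagent: Melanotan II challenge after compound preincubation | Doses: One concentration, 6.5 µM nominal | Incubation: 30-min compound preincubation, 1-h Melanotan II challenge, 1-h detection, room temperature | Signal: TR-FRET cAMP assay | Replicates: One well per compound, no replicates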
sPLA2 confirm: human group III sPLA2 inhibitors, confirmation, biochemical, QFRET, triplicate | shares compounds with HGIII-sPLA2 inh | recombinant hGIII-sPLA2, BODIPY PC-A2 QFRET fluorescence | inhibition, % at 12.2 µM | hit rate 34% among 2,000;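 active = mean inhibition across triplicates above the hit cutoff set in the earlier primary screen, cut at about 19% in these data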;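 note: 0% = enzyme with DMSO and 100% = DMSO wells lacking enzyme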
535nm interf: 535nm fluorescence optical interference, confirmation, artefact control for HGIII-sPLA2 inhibitor project, biochemical, QFRET | AID 743282, 2014 | BODIPY FL product fluorescence interference | shares compounds with HGIII-sPLA2 inh | inhibition, % at 12.2 µM | hit rate 8.5% among 2,000;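 active = average inhibition above the solvent-only control mean plus 3 SD, cut at about 6% in these data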;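 note: 0% = DMSO with substrate plus product and 100% = DMSO with substrate alone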
* marks the source's active call; other numbers are inactive results. Hits are enriched below; roughly 2.5% of the tested compounds scored in any of these assays.

What do the screens show for `O=C(Cn1nc(-c2ccccc2)ccc1=O)NCCc1ccccc1F`?
HGIII-sPLA2 inh: -3

What do the screens show for `CCn1c(/C=C/c2c(C)n(CC)c3ccccc23)nc2ccccc2c1=O`?
HGIII-sPLA2 inh: 24*; Exocytosis inh: -5; A1 inh: 0; NTR1 agonist: 20; MC4R barr agon: -2; MC4R antag cAMP: 10; sPLA2 confirm: 0; 535nm interf: -9

Results for CCCCNC(=S)NNC(=O)c1sccc1C ?
Exocytosis inh: -2; A1 inh: 1; NTR1 agonist: 0; MC4R barr agon: -1; MC4R antag cAMP: -3

Results for CC(=O)N1CCN(C(=O)c2cc3c(s2)CCC(C)C3)CC1 (stereo unspecified) ?
HGIII-sPLA2 inh: 4; Exocytosis inh: -2; NTR1 agonist: 1; MC4R barr agon: 1; MC4R antag cAMP: 3

What do the screens show for `COC(=O)c1sc(C(C)(C)C)cc1CSc1ccccc1`?
HGIII-sPLA2 inh: 21*; Exocytosis inh: 2; A1 inh: 1; NTR1 agonist: 3; MC4R barr agon: 2; MC4R antag cAMP: 16; sPLA2 confirm: -21; 535nm interf: -8

What do the screens show for `Cc1ccc(S(=O)(=O)N2CCCC(N3CCOCC3)C2)cc1Cl` (stereo unspecified)?
HGIII-sPLA2 inh: 19*; Exocytosis inh: 2; A1 inh: 2; NTR1 agonist: 2; MC4R barr agon: -1; MC4R antag cAMP: -3; sPLA2 confirm: -2; 535nm interf: -10

Results for CCCCCCCCNS(=O)(=O)CC1NCc2cc(OC)ccc21 (stereo unspecified) ?
HGIII-sPLA2 inh: -1

What do the screens show for `CC(=O)c1c(C)[nH]c(-c2ccccc2)c1C`?
HGIII-sPLA2 inh: 28*; Exocytosis inh: -2; A1 inh: 0; NTR1 agonist: 2; MC4R barr agon: -1; MC4R antag cAMP: 5; sPLA2 confirm: 11; 535nm interf: 2

How did O=c1cc(-c2ccc(Cl)cc2)oc(=O)[nH]1 do in these assays?
HGIII-sPLA2 inh: -3; Exocytosis inh: 3; A1 inh: inconclusive; NTR1 agonist: 4; MC4R barr agon: -2; MC4R antag cAMP: 3

Results for CN(C)c1ccc(-c2cc(O)c3ncccc3c2)cc1 ?
HGIII-sPLA2 inh: 27*; Exocytosis inh: 4; A1 inh: -8; NTR1 agonist: 0; MC4R barr agon: 0; MC4R antag cAMP: -12; sPLA2 confirm: 18; 535nm interf: -7

What do the screens show for `CC(C)c1ccccc1NC(=S)NCC1(N(C)C)CCCCC1`?
HGIII-sPLA2 inh: 20*; Exocytosis inh: 2; A1 inh: 1; NTR1 agonist: 0; MC4R barr agon: -4; MC4R antag cAMP: 6; sPLA2 confirm: 26*; 535nm interf: -8

Results for CCCCCCC12C(=Cc3cc4c(cc31)OCCO4)c1cc(OC)c(OC)cc1C(CC(=O)O)N2C(=O)OC (stereo unspecified) ?
HGIII-sPLA2 inh: -25

Results for COc1cc(OC)cc(C(=O)N2CCCc3ccccc32)c1 ?
HGIII-sPLA2 inh: 20*; Exocytosis inh: 1; A1 inh: 0; NTR1 agonist: -1; MC4R barr agon: 0; MC4R antag cAMP: 4; sPLA2 confirm: -1; 535nm interf: -16

Results for COCCOc1ccc(C(F)(F)F)cc1NC(=O)c1ccc(F)cc1 ?
HGIII-sPLA2 inh: 18; Exocytosis inh: -3; A1 inh: 0; NTR1 agonist: 3; MC4R barr agon: 7; MC4R antag cAMP: -2

How did Cc1ccc(O)c(NC(=S)NC(=O)C(C)C)c1 do in these assays?
HGIII-sPLA2 inh: 21*; Exocytosis inh: 1; A1 inh: 0; NTR1 agonist: -1; MC4R barr agon: -2; MC4R antag cAMP: 1; sPLA2 confirm: 11; 535nm interf: -5

What do the screens show for `O=C(OCc1ccccc1)N1CCC2CC1c1ccc(N3CCNCC3)cc12` (stereo unspecified)?
HGIII-sPLA2 inh: 31*; Exocytosis inh: 0; MC4R barr agon: 0; MC4R antag cAMP: 4; sPLA2 confirm: -4; 535nm interf: -35

What do the screens show for `O=[N+]([O-])c1ccc(Nc2ccccc2)c2nonc12`?
HGIII-sPLA2 inh: 2; Exocytosis inh: 0; A1 inh: 0; NTR1 agonist: 2; MC4R barr agon: -3; MC4R antag cAMP: -7

Results for CC(N)c1csc(Nc2nncc3ccccc23)n1 (stereo unspecified) ?
HGIII-sPLA2 inh: 23*; Exocytosis inh: 2; MC4R barr agon: -2; MC4R antag cAMP: -4; sPLA2 confirm: 2; 535nm interf: -8

How did Cc1ccc(Cn2nnc3c2-c2cc(F)ccc2S(=O)(=O)N(C(C)(C)C)C3)cc1 do in these assays?
HGIII-sPLA2 inh: 5

Results for Cc1ccc2c(c1)c1c(n2CC(O)CNC2CCCC2)CCCC1 (stereo unspecified) ?
HGIII-sPLA2 inh: 20*; Exocytosis inh: 15; A1 inh: 0; NTR1 agonist: 9; MC4R barr agon: 6; MC4R antag cAMP: -9; sPLA2 confirm: 6; 535nm interf: -29

How did CCCN1CCS(=O)(=O)N(Cc2cn(Cc3ccc(C)cc3)nn2)C(C(=O)OC)C1 (stereo unspecified) do in these assays?
HGIII-sPLA2 inh: 10

How did COc1ccc(OC)c(CN2C(=O)c3ccnn3CC2(C)c2nnnn2C2CCCC2)c1 (stereo unspecified) do in these assays?
HGIII-sPLA2 inh: 3
